Screens from PubChem BioAssay.
The entries come from a sample that favours hits as a whole.
PostGolgi ctrl: growth inhibition of yeast control strain, primary screen, counter-screen for post-Golgi transport modulator project | inhibition, % at 10 µM | hit rate 5% among 98,000 | efflux-deficient yeast background strain, growth absorbance A615, 16 h
PostGolgi yeast: phenotypic screen on post-Golgi transport, primary screen; inhibition, % at 10 µM; post-Golgi transport phenotypic cell assay; hit rate 0.9% among 98,000; AID 739, 2007;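 also: yeast cells grown in 1536-well plates; yeast grown about 18 h at 30C before absorbance read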
Yeast lifespan up: compounds extending yeast replicative lifespan, primary screen, S. cerevisiae, OD615 | S. cerevisiae growth with nicotinamide; deaD strain in restrictive glucose medium | inhibition of the nicotinamide effect, % at 10 µM | hit rate 0.68% among 130,000 | AID 775, 2007;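 active = inhibition above a set limit, placed 3 SD over the median of all compounds, cut at about 26% in these data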
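Assay system: engineered S. cerevisiae DeaD replicative-lifespan strain, galactose-grown log-phase cells; Buffer or medium: CSMM-D glucose medium, restrictive; Probe or stimulus: nicotinamide 1.5 mM; Compound: single dose 10 µM compound, 0.25% DMSO; Schedule: 4 h preincubation then 48 h treatment at 30 °C; Technique: OD615 measurement.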
BB579 growth dn: growth inhibitors of yeast BB579 in restrictive medium, primary screen, yeast lifespan-shortening project, S. cerevisiae | OD615, 48 h | inhibition, % at 10 µM | hit rate 0.51% among 140,000;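 active = inhibition above a set limit, 3 SD over the mean compound inhibition, cut at about 44% in these data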
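Test system: DeaD yeast strain BB579 / Buffer or medium: restrictive glucose-based CSMM-D medium / Doses: single 10 µM dose / Schedule: 4 h cell preincubation, 48 h compound exposure, 30 °C humidified / Technique: culture absorbance at 615 nm / Controls: amphotericin B positive control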
Hits are given with their value; 0 = inactive; - = no result shown; ! = a repeat was not active. Rule as the data show it, unless noted: active = inhibition above about 30%; inactive = the rest.

SMILES	PostGolgi ctrl	PostGolgi yeast	Yeast lifespan up	BB579 growth dn
C/C(N)=C(/C#N)C(=O)COC(=O)c1cccc2ccccc12	-	-	0	0
Cc1ccc(Sc2c(O)c3ccccc3n(C)c2=O)cc1	-	-	0	0
Cc1ccc2cc(C#N)c(SCc3nnc(-c4ccccc4[N+](=O)[O-])o3)nc2c1	-	-	0	0
Cc1cccc(C(=O)NNC(=O)CN2C(=O)c3ccccc3C2=O)c1	-	-	0	0
COc1ccc(-c2nnc(SCC(=O)Nc3ccc(Cl)cc3)n2C)cc1	0	0	0	0
N/C(CC(=O)Nc1cccc(C(F)(F)F)c1)=N/O	0	0	0	0
Cc1cc2nc3c(nc2cc1C)C1(C(=O)O)CCC3(C)C1(C)C (centres undefined)	31.6	0	0	0
CCOc1ccc(Br)cc1S(=O)(=O)Nc1cccc(S(=O)(=O)N(C)c2ccccc2)c1	-	-	0	0
COC(=O)CN(c1ccc(OC)cc1)S(=O)(=O)c1ccc(OC)c(OC)c1	0	0	0	0
COCCCNC(=S)NC(=O)c1ccc(C)cc1	-	-	0	0
Cc1cc(NC(=O)CCCS(=O)(=O)c2nc(-c3cccs3)cc(C(F)(F)F)n2)no1	34.6	0	0	0
Cc1cc(N2CCN(c3ccccc3)CC2)nc(NCc2ccccc2)n1	47.4	0	0	0
CCOC(=O)c1cc(C#N)c(Oc2ccccc2OC)nc1-c1ccccc1	0	0	0	0
CCn1c(SCC(=O)Nc2cc(C)on2)nc2c(c1=O)SC(C)C2 (centres undefined)	0	0	0	0
COc1ccccc1OCC(=O)N(Cc1nc(-c2ccc(Cl)cc2)no1)C(C)C	45.8	0	0	0
CC1CC(C)(C)NC(=S)N1CCCC(=O)N1CCN(c2ccc(F)cc2)CC1 (centres undefined)	-	-	0	0
CCOC(=O)c1cnc(-n2nc(C)cc2C)nc1NNc1cc(-c2ccccc2)nc(C)n1	-	-	0	0
CCOC(=O)c1sc(N(Cc2ccccc2)C(=O)CSc2nnc(C3CC3)n2N)nc1C	0	0	0	0
O=C(CCc1ccccc1)Nc1nc2n(n1)C(c1ccc(Cl)cc1)CC(=O)N2 (centres undefined)	46	0	0	0
Cc1nc2c(n1C1CCCCC1)C(=O)c1ccccc1C2=O	0	0	0	0
CC(C)n1c(=S)[nH]c2ccccc2c1=O	0	0	0	0
Cc1ccc2cc(C#N)c(N3CCCN(C(=O)C4CCCO4)CC3)nc2c1C (centres undefined)	0	0	0	0
Cc1ccc(C(=O)N/C(=C\c2ccc(-c3ccc([N+](=O)[O-])cc3)o2)C(=O)NC2CCS(=O)(=O)C2)cc1 (centres undefined)	-	-	0	0
COc1cc(/C=N/N=C(/N)c2nonc2N)cc(Br)c1OCc1cccc(C)c1	33	0	0	0
CCc1cc2c(N3CCN(c4ccccc4)CC3)ncnc2s1	48	0	0	0
SMILES	PostGolgi ctrl	PostGolgi yeast	Yeast lifespan up	BB579 growth dn
COc1ccc(C(=O)c2c(C(F)(F)F)oc3c2C(=O)c2ccccc2C3=O)cc1OC	0	37	0	0
O=S(=O)(Nc1ccc2c3c(cccc13)CC2)c1ccc(F)cc1	40	0	0	0
CC(C)Cn1c(=O)c(C(=O)Nc2ccccc2S(N)(=O)=O)c(O)c2ccccc21	30.1	0	0	0
Cc1ccccc1NC(=O)c1sc(Cl)nc1-c1ccccc1	39	0	0	0
O=[N+]([O-])c1cc(C(F)(F)F)ccc1NCCc1c[nH]c2ccccc12	-	-	0	0
CCCCCCNC(=O)c1c(O)c2ccccc2[nH]c1=O	0	0	36.1	0
COc1cccc(OCC(O)CN2CCN(c3ccccn3)CC2)c1 (centres undefined)	-	-	0	0
CC1CCCCN1Cc1ccc(-c2nn[nH]n2)cc1 (centres undefined)	45	0	0	0
Cc1oc2c(c1C(=O)c1ccccc1)C(=O)C(=O)c1ccccc1-2	43	0	0	0
COc1cccc(-c2cc(C(=O)NCCCn3ccnc3)no2)c1	0	0	0	0
Cc1ccc2nc(-c3ccc(NC(=O)CSc4ccccc4)cc3)[nH]c2c1	0	0	75.9	0
O=C(Cn1cnc2c(cnn2-c2ccc(F)cc2)c1=O)N1CCN(c2ccccc2F)CC1	0	0	0	0
CC1(NC(=O)c2cc(S(=O)(=O)N3CCCCC3)ccc2Cl)CCS(=O)(=O)C1 (centres undefined)	0	0	0	0
CCOC(=O)COc1ccccc1C1Nc2ccccc2C(=O)N1c1cccc(Cl)c1 (centres undefined)	0	44.2	0	0
CCOC(=O)C(NC(=O)c1ccc(F)cc1)(Nc1nnc(C)s1)C(F)(F)F (centres undefined)	30.4	0	0	0
O=C(O)CCSc1ccc2ccccc2n1	44!	0	0	0
O=C(NNc1nc2ccc(Cl)cc2s1)c1cc(-c2cccs2)nc2ccccc12	-	-	0	0
Cc1ccc(S(=O)(=O)NNc2nc3ccccc3nc2C(F)(F)F)cc1	0	0	0	0
Cc1ccc(-c2ccc(/C=N/n3cnnc3)o2)cc1Cl	60	80	0	0
O=C(Nc1ccccc1)C1=C(O)CC(c2ccoc2)CC1=Nc1ccccc1 (centres undefined)	46	0	0	0
COC(=O)Cn1nc(-c2ccccc2)c2ccccc21	31.4	0	0	0
C/C(N)=C(/C#N)C(=O)COC(=O)C1CCC(C(C)(C)C)CC1 (centres undefined)	0	0	0	0
CCc1ccc2c(c1)C1(NN=C(c3ccc(C)cc3)S1)C(=O)N2 (centres undefined)	-	-	-	96
O=C(c1n[nH]c(=O)c2ccccc12)N1CCN(c2ccccc2Cl)CC1	50	0	0	0
CN(CC(=O)Nc1ccc(C#N)cc1)Cc1ccc(Cl)c(Cl)c1	34	0	0	0
SMILES	PostGolgi ctrl	PostGolgi yeast	Yeast lifespan up	BB579 growth dn
COc1ccc(Nc2cnn(-c3nc4ccccc4s3)c(=O)c2Cl)cc1	-	-	0	78
CCN(CC)S(=O)(=O)c1ccc2oc(C(=O)NCC3COc4ccccc4O3)c(C)c2c1 (centres undefined)	35	0	0	0
O=C(CN(c1ccc(F)cc1)S(=O)(=O)c1ccc2c(c1)OCCO2)NCC1CCCO1 (centres undefined)	33	0	0	0
O=C(OCn1nnc2ccccc2c1=O)c1cc(-c2ccccc2)nc2ccccc12	-	-	0	0
O=[N+]([O-])c1cc(C(F)(F)F)ccc1NCCCCNS(=O)(=O)c1ccc(Cl)cc1	-	-	0	0
OC(c1ccc(Cl)cc1Cl)C(Cc1cccnc1)n1cncn1 (centres undefined)	0	44.8	0	0
CC(=O)/C=C(\C)NCCNc1c(F)c(F)c(CO)c(F)c1F	0	0	0	0
COC(=O)c1ccc(C(=O)OC)c(-n2c(=O)c3ccccc3c3ccccc3c2=O)c1	-	-	0	0
O=C(OCC(=O)N1CCN(C(=O)c2ccco2)CC1)c1ccccc1O	0	0	0	0
COc1ccccc1CN1C(=O)CN(C2CCCCCC2)C(=O)C1c1ccc(F)cc1 (centres undefined)	49	0	0	0
CC(C)N=c1scc(-c2ccco2)n1/N=C/c1ccc(O)c(O)c1	55	0	0	92
C/C(=N\NC(=O)c1ccc(=O)[nH]n1)c1cccnc1	-	-	0	0
CCN(CC)c1ccc2cc(-c3nnc(-c4ccncc4)o3)c(=O)oc2c1	51.0	0	0	0
C/C=C/Cn1c(N2CCCCCC2)nc2c1c(=O)[nH]c(=O)n2C	0	0	136.5	0
